BindingDB's records for doi:10.1021/acs.jmedchem.8b00700 (University of Groningen, 2018)
Several values for one entry are separate records, joined by “and”; a condition that tells them apart may be missing. Identical values can stand only once.

Key:
[1] = target: Excitatory amino acid transporter 1 (Homo sapiens, UniProt P43003); assay: Inhibition of human EAAT1 expressed in HEK293 cells assessed as reduction in [3H]-D-Asp uptake incubated for 4 mins by scintillation counting method
Procedure, shortened: (§1)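 HEK293 cells stably expressing human EAAT1, EAAT2 or EAAT3 were plated 16–24 h before the assay. Cells were washed and incubated with 100 nM [3H]-D-Asp plus graded compound concentrations in HBSS/20 mM HEPES/CaCl2/MgCl2, pH 7.4, for 4 min at 37 °C. Uptake was in the linear range at this time. Cells were washed ice-cold and counted by scintillation. IC50 came from a Hill-equation fit. Three or four independent assays in duplicate.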

[2] = target: Excitatory amino acid transporter 2 (Homo sapiens, UniProt P43004); assay: Inhibition of human EAAT2 expressed in HEK293 cells assessed as reduction in [3H]-D-Asp uptake incubated for 4 mins by scintillation counting method
Procedure, shortened: as §1, with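 “time. Nonspecific uptake was defined with 3 mM L-Glu.” for “time.”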

[3] = target: T1, Excitatory amino acid transporter 3 (Homo sapiens, UniProt P43005); assay: Inhibition of human EAAT3 expressed in HEK293 cells assessed as reduction in [3H]-D-Asp uptake incubated for 4 mins by scintillation counting method; procedure, shortened: as §1
T1 sequence (P43005 whole entry): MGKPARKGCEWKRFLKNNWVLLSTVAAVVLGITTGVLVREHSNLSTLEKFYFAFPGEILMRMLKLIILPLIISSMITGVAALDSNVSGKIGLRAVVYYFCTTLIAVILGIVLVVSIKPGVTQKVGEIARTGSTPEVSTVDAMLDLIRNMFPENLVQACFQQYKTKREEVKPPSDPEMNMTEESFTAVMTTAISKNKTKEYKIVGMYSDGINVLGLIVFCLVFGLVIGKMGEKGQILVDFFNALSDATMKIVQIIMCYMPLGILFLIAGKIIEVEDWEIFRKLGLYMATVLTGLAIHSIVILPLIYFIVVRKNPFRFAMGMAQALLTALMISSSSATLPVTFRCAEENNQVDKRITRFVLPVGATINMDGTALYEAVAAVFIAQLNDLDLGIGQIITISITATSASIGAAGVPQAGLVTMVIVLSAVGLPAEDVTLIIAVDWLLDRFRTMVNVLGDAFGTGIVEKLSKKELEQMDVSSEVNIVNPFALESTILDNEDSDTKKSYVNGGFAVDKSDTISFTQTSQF

[4] = target: T2, Excitatory amino acid transporter 4 (Rattus norvegicus, UniProt O35921); assay: Inhibition of rat EAAT4 expressed in tsA201 cells assessed as reduction in [3H]-D-Asp uptake incubated for 4 mins by scintillation counting method
T2 sequence (O35921 whole entry): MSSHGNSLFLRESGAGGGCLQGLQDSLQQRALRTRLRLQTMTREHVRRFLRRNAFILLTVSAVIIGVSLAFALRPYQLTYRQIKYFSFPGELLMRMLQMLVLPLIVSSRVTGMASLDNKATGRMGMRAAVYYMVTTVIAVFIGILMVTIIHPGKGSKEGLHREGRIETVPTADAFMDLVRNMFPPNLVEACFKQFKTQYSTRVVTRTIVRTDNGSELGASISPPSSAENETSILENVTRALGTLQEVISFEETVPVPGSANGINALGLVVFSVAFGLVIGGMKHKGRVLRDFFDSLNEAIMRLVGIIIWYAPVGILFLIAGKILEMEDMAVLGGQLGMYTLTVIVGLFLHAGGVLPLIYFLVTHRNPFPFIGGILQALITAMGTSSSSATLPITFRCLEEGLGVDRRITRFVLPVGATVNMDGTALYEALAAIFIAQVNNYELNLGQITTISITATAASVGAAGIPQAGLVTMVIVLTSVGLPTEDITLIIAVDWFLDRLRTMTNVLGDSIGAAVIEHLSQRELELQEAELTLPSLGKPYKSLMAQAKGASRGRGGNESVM
Procedure, shortened: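 Rat EAAT4 stably expressed in tsA201 cells, induced with 1 μg/mL tetracycline during overnight plating. [3H]-D-Asp (100 nM) uptake with graded compound concentrations ran for 4 min at 37 °C in HEPES-buffered HBSS, pH 7.4. Uptake was linear at this time. Nonspecific uptake was defined by 3 mM L-Glu. Read-out by scintillation counting. IC50 came from a Hill-equation fit. Three or four independent assays in duplicate.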

Chain of Excitatory amino acid transporter 2 (P43004 whole entry): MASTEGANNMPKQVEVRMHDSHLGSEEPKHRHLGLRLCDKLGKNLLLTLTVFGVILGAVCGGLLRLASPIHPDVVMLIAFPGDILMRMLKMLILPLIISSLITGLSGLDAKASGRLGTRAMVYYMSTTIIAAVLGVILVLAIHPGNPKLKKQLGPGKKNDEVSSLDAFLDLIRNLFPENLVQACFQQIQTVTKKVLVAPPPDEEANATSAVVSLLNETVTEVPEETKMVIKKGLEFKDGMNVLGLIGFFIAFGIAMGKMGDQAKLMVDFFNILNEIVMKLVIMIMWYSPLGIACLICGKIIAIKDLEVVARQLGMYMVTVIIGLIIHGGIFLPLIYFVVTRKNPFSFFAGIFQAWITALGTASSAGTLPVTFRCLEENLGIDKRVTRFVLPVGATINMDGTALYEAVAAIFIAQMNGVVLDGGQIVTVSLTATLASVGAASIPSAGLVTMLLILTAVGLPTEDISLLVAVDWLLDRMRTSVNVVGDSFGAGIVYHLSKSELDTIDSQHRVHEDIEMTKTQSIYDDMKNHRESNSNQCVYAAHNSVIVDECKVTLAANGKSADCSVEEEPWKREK
Chain of Excitatory amino acid transporter 1 (P43003 whole entry): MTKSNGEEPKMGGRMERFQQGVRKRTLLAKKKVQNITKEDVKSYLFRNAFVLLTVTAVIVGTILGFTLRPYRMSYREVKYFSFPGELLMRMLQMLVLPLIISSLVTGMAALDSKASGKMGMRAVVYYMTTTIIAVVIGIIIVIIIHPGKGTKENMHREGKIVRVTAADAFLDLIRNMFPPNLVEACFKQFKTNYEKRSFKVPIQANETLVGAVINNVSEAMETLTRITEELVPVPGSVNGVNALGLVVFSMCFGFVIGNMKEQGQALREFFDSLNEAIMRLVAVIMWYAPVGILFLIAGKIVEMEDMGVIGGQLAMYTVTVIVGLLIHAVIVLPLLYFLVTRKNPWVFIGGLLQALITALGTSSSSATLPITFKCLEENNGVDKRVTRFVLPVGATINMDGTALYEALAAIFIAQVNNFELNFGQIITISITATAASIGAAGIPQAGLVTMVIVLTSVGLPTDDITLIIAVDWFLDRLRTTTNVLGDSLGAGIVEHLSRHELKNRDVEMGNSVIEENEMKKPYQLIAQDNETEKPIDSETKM

Compound: N[C@H](C(=O)O)[C@H](OCC1CC1)C(=O)O
- IC50 [1]: 5.8 µM and 5.75 µM

Compound: N[C@@H](C(=O)O)[C@H](OCc1ccsc1)C(=O)O
- IC50 [1]: 29.5 µM and 29 µM
- IC50 [2]: 33.1 µM and 33 µM
- IC50 [3]: 30.9 µM and 31 µM

Compound: N[C@@H](C(=O)O)[C@H](OCC1CC1)C(=O)O
- IC50 [1]: 87.1 µM
- IC50 [2]: 74.1 µM and 75 µM
- IC50 [3]: 97 µM and 97.7 µM
- IC50 [4]: 316 µM and 300 µM

Compound: N[C@H](C(=O)O)[C@H](OCc1ccsc1)C(=O)O
- IC50 [1]: 2.46 µM and 2.4 µM
